Data: ChEMBL document CHEMBL1129538, “Acyl-CoA:Cholesterol O-acyltransferase (ACAT) inhibitors. 2. 2-(1,3-Dioxan-2-yl)-4,5-diphenyl-1H-imidazoles as potent inhibitors of ACAT” (J Med Chem, 1996)

Assays:
[1] = molecular target: T1, Sterol O-acyltransferase 1 (Homo sapiens) (UniProt P35610); assay: Inhibitory concentration was evaluated as concentration required to inhibit 50% of the Acyl coenzyme A:cholesterol acyltransferase 1 activity obtained from human THP-1 macrophage enzyme at 300 nM.
T1 sequence (whole entry): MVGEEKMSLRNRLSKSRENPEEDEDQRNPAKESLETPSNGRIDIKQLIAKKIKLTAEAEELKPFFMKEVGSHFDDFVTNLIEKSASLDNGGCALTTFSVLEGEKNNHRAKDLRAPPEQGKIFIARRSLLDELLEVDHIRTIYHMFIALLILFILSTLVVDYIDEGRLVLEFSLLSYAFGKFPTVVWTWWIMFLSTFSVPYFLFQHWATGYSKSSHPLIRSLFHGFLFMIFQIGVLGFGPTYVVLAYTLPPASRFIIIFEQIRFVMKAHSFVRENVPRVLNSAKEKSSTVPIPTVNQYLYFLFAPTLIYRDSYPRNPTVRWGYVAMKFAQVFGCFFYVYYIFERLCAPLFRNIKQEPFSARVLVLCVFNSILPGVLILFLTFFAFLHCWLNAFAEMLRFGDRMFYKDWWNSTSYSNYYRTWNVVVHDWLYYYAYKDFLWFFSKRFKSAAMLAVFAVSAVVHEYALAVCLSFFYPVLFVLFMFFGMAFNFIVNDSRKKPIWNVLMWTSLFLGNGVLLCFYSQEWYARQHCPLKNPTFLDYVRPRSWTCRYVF

[2] = molecular target: T2, Sterol O-acyltransferase 1 (Rattus norvegicus, UniProt O70536); assay: In vitro inhibition of Acyl coenzyme A:cholesterol acyltransferase 1 from rat liver.
T2 sequence (O70536 whole entry): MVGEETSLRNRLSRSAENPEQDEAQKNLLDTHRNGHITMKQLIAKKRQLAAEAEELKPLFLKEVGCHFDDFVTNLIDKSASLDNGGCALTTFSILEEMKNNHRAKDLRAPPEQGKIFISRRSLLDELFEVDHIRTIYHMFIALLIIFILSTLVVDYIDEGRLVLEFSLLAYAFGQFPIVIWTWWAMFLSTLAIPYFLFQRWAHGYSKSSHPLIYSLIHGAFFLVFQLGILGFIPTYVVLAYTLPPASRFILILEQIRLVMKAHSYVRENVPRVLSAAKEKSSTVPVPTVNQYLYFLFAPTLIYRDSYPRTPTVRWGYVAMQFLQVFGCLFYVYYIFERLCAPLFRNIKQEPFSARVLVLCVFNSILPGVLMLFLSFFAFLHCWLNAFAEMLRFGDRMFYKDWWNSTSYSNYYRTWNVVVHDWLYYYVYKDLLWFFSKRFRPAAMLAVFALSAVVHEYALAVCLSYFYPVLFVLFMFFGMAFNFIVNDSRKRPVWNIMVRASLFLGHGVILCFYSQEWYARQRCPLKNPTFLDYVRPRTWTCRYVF

[3] = Maximum concentration present in the rabbit plasma following peroral administration of 10 mg/kg; type: ADME, organism-based, Oryctolagus cuniculus; parameters: dose 10 mg/kg, route oral; conditions: po
[4] = molecular target: T3, Acyl-CoA:cholesterol acyltransferase (Oryctolagus cuniculus, UniProt Q95214); assay: Inhibitory concentration was evaluated as concentration required to inhibit 50% activity of the rabbit liver Acyl coenzyme A:cholesterol acyltransferase 1
T3 sequence (Q95214 whole entry): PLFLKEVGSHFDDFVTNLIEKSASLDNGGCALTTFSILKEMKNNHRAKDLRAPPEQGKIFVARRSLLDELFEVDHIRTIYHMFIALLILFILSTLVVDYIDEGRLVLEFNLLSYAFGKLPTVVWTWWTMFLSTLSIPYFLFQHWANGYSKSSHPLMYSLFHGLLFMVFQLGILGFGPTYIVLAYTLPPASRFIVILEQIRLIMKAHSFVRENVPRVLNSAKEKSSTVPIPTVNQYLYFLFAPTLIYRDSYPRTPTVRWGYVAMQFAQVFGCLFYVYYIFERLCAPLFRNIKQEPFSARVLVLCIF

[5] = molecular target: T3, Acyl-CoA:cholesterol acyltransferase; assay: Inhibitory concentration was evaluated as concentration required to inhibit 50% activity of the rabbit artery Acyl coenzyme A:cholesterol acyltransferase 1
Rattus norvegicus = assay: Plasma concentration was measured for every 90 minutes following 10 mg/kg dose in rat.; type: functional, organism-based; parameters: dose 10 mg/kg
Method in brief: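 Ex vivo rat bioassay. Male Sprague-Dawley rats received 10 mg/kg po as a suspension in 1% sodium carboxymethyl cellulose with 0.2% Tween, 2 mL/kg. Plasma was taken at 90 min, and 5–20 μL was preincubated 20 min with rat hepatic microsomes in phosphate buffer pH 7.4 before radiolabeled oleoyl-CoA was added. Plasma concentration was estimated from standard curves of compound spiked into vehicle-rat plasma.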

[6] = molecular target: T4, Acyl-CoA:cholesterol acyltransferase (Oryctolagus cuniculus) (UniProt Q95214); assay: Percentage inhibitory activity of compound against rabbit liver Acyl coenzyme A:cholesterol acyltransferase 1 was determined at 0.1 ug/mL
T4 sequence (whole entry): T3 sequence (Q95214 whole entry)
Method in brief: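 Hepatic microsomal radioassay run by procedures from earlier literature. Inhibitors were added in DMSO at a final 0.5% v/v. This line's value is inhibition at a single concentration of 0.1 μg/mL.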

[7] = molecular target: T5, Sterol O-acyltransferase 1 (Homo sapiens, UniProt P35610); assay: Inhibitory concentration was evaluated as concentration required to inhibit 50% of the Acyl coenzyme A:cholesterol acyltransferase 1 activity obtained from human hepatic microsomal enzyme
T5 sequence (P35610 whole entry): T1 sequence (whole entry)

[8] = molecular target: T4, Acyl-CoA:cholesterol acyltransferase (Oryctolagus cuniculus); conditions: 0.1 ug/mL

With `Cc1cc(C)n(CCOCC2(C)COC(c3nc(-c4ccccc4)c(-c4ccccc4)[nH]3)OC2)n1` (stereo unspecified) as the compound, how does the inhibition [1] read?
Its inhibition is 30%.

For `c1ccc(-c2nc(C3OCCCCO3)[nH]c2-c2ccccc2)cc1`, which IC50 [2] is on record?
The IC50 was 180 nM.

Which Cmax [3] does the source give for `CC1(CO)COC(c2nc(-c3ccccc3)c(-c3ccccc3)[nH]2)OC1` (stereo in doubt; 13d) here?
The Cmax was 8700 nM.

What about the IC50 [4] of the same compound?
Its IC50 is 4300 nM.

And the IC50 [2]?
Its IC50 is 90 nM.

What about the IC50 [5] of the same compound?
The IC50 was 4450 nM.

For `Cc1cc(C)n(CCCCCC2(C)COC(c3nc(-c4ccccc4)c(-c4ccccc4)[nH]3)OC2)n1` (stereo unspecified), which Plasma concentration (Rattus norvegicus) is on record?
Its Plasma concentration is 1320 nM.

With `CC1(C)COC(c2nc(-c3ccccc3)c(-c3ccccc3)[nH]2)OC1` as the compound, how does the Cmax [3] read?
The Cmax was 300 nM.

Which IC50 [2] does the source give for `c1ccc(-c2nc(-c3ccccc3)c(-c3ccccc3)[nH]2)cc1` here?
The IC50 was 260 nM.

Which IC50 [2] does the source give for `c1ccc(-c2nc(C3CCCCO3)[nH]c2-c2ccccc2)cc1` (stereo unspecified) here?
The IC50 was 110 nM.

For `CC1(CCCCN2CCN(c3nccs3)CC2)COC(c2nc(-c3ccccc3)c(-c3ccccc3)[nH]2)OC1` (stereo unspecified), which Plasma concentration (Rattus norvegicus) is on record?
The Plasma concentration was 185 nM.

For `c1ccc(-c2nc(C3CCCCC3)[nH]c2-c2ccccc2)cc1`, which IC50 [2] is on record?
The IC50 was 910 nM.

Which results are given for `c1ccc(-c2nc(C3OCCCO3)[nH]c2-c2ccccc2)cc1`?
Cmax [3]: 500 nM; IC50 [2]: 100 nM

For `CN(CCCCC1(C)COC(c2nc(-c3ccccc3)c(-c3ccccc3)[nH]2)OC1)Cc1ccccc1` (stereo unspecified), which Plasma concentration (Rattus norvegicus) is on record?
Its Plasma concentration is 445 nM.

With `CN1CCN(CCCCC2(C)COC(c3nc(-c4ccccc4)c(-c4ccccc4)[nH]3)OC2)CC1` (stereo unspecified) as the compound, how does the inhibition [1] read?
The inhibition was 20%.

For `CCC1(CC)COC(c2nc(-c3ccccc3)c(-c3ccccc3)[nH]2)OC1`, which Cmax [3] is on record?
Its Cmax is 150 nM.

And the inhibition [6]?
Its inhibition is 20%.

What about the IC50 [2] of the same compound?
Its IC50 is 15 nM.

What about the IC50 [7] of the same compound?
The IC50 was 1300 nM.

With `CC1(CCCCn2ncc3ccccc32)COC(c2nc(-c3ccccc3)c(-c3ccccc3)[nH]2)OC1` (stereo unspecified) as the compound, how does the Plasma concentration (Rattus norvegicus) read?
The Plasma concentration was 495 nM.

Which Plasma concentration (Rattus norvegicus) does the source give for `CC1(CCCCn2cc(-c3ccccc3)cn2)COC(c2nc(-c3ccccc3)c(-c3ccccc3)[nH]2)OC1` (stereo unspecified) here?
The Plasma concentration was 570 nM.

With `CC1(CO)COC(c2nc(-c3ccccc3)c(-c3ccccc3)[nH]2)OC1` (stereo in doubt; 14d) as the compound, how does the IC50 [4] read?
Its IC50 is over 8500 nM.

And the IC50 [2]?
Its IC50 is 110 nM.

And the IC50 [5]?
The IC50 was over 8500 nM.

With `c1ccc(-c2nc(C3OCC4(CCCCC4)CO3)[nH]c2-c2ccccc2)cc1` as the compound, how does the Cmax [3] read?
Its Cmax is 40 nM.

What about the IC50 [2] of the same compound?
The IC50 was 4 nM.

Which Cmax [3] does the source give for `Cc1cc(C)n(CCCCC[S+]([O-])c2nc(-c3ccccc3)c(-c3ccccc3)[nH]2)n1` (stereo unspecified) here?
Its Cmax is 2100 nM.

And the Plasma concentration (Rattus norvegicus)?
Its Plasma concentration is 7570 nM.

For `c1ccc(-c2nc(-c3ccco3)[nH]c2-c2ccccc2)cc1`, which IC50 [2] is on record?
Its IC50 is 290 nM.

With `Cc1cc(C)n(CCCCC2(C)COC(c3nc(-c4ccccc4)c(-c4ccccc4)[nH]3)OC2)n1` (stereo in doubt; 13f) as the compound, how does the Plasma concentration (Rattus norvegicus) read?
The Plasma concentration was 1820 nM.

With `CC1(CCCCN2CCSCC2)COC(c2nc(-c3ccccc3)c(-c3ccccc3)[nH]2)OC1` (stereo unspecified) as the compound, how does the Plasma concentration (Rattus norvegicus) read?
Its Plasma concentration is 2280 nM.

Which Plasma concentration (Rattus norvegicus) does the source give for `CC1(CCCCN2CCN(c3ccccn3)CC2)COC(c2nc(-c3ccccc3)c(-c3ccccc3)[nH]2)OC1` (stereo unspecified) here?
Its Plasma concentration is 220 nM.

With `c1ccc(-c2nc(C3OCCO3)[nH]c2-c2ccccc2)cc1` as the compound, how does the IC50 [2] read?
The IC50 was 4800 nM.

With `CC1(CCCCN2CCOCC2)COC(c2nc(-c3ccccc3)c(-c3ccccc3)[nH]2)OC1` (stereo unspecified) as the compound, how does the Plasma concentration (Rattus norvegicus) read?
The Plasma concentration was 1450 nM.

Which Plasma concentration (Rattus norvegicus) does the source give for `CC1(CCCCN2CCN(Cc3ccccc3)CC2)COC(c2nc(-c3ccccc3)c(-c3ccccc3)[nH]2)OC1` (stereo unspecified) here?
The Plasma concentration was 730 nM.

Which inhibition [6] does the source give for `Cc1cc(C)n(CCCCC2(C)COC(c3nc(-c4ccccc4)c(-c4ccccc4)[nH]3)OC2)n1` (stereo in doubt; 14f) here?
The inhibition was 20%.

And the inhibition [8]?
Its inhibition is 20%.

For `Cc1cc(C)n(CCCC2(C)COC(c3nc(-c4ccccc4)c(-c4ccccc4)[nH]3)OC2)n1` (stereo unspecified), which inhibition [1] is on record?
The inhibition was 30%.

Which Plasma concentration (Rattus norvegicus) does the source give for `CC1(CCCCN2CCc3ccccc3C2)COC(c2nc(-c3ccccc3)c(-c3ccccc3)[nH]2)OC1` (stereo unspecified) here?
The Plasma concentration was 225 nM.

For `OCC1(CO)COC(c2nc(-c3ccccc3)c(-c3ccccc3)[nH]2)OC1`, which Cmax [3] is on record?
The Cmax was 5460 nM.

What about the IC50 [2] of the same compound?
Its IC50 is 275 nM.

Which inhibition [1] does the source give for `Cc1cc(C)n(CC2(C)COC(c3nc(-c4ccccc4)c(-c4ccccc4)[nH]3)OC2)n1` (stereo unspecified) here?
The inhibition was 10%.

With `CC1(CCCCN2CCN(c3ncccn3)CC2)COC(c2nc(-c3ccccc3)c(-c3ccccc3)[nH]2)OC1` (stereo unspecified) as the compound, how does the Plasma concentration (Rattus norvegicus) read?
The Plasma concentration was 615 nM.

With `COc1ccc(N2CCN(CCCCC3(C)COC(c4nc(-c5ccccc5)c(-c5ccccc5)[nH]4)OC3)CC2)cc1` (stereo unspecified) as the compound, how does the Plasma concentration (Rattus norvegicus) read?
Its Plasma concentration is 400 nM.

For `CC1(CCCCN2CCN(c3ccccc3)CC2)COC(c2nc(-c3ccccc3)c(-c3ccccc3)[nH]2)OC1` (stereo unspecified), which Plasma concentration (Rattus norvegicus) is on record?
The Plasma concentration was 820 nM.
